Source: ChEMBL document CHEMBL1124035, “1-Amino-substituted 4-methyl-5H-pyrido[4,3-b]indoles (gamma-carbolines) as tricyclic analogues of ellipticines: a new class of antineoplastic agents” (1988)
Where “and” joins values, the source holds several entries; their conditions need not be identical. Equal entries are not always repeated.

What was measured:
Calf thymus DNA = assay: Apparent DNA affinity constant; type: nucleic-acid assay; settings: Bos taurus
Summary of the method: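 Apparent DNA affinity constant was measured by competition with ethidium bromide. Buffer was 20 mM Na2HPO4/NaH2PO4, 0.1 M NaCl, 1 mM EDTA, pH 7.4, with calf thymus DNA at 10 μg/mL. Values are given in 10^6 M⁻¹.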

L1210 = assay: Ability to reduce the cell count to 50% in L1210 culture cells; type: functional; settings: Mus musculus, read-out: ID50 (the source's name)
Summary of the method: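 L1210 cells in exponential growth in RPMI 1640 with 2 mM glutamine, penicillin/streptomycin and 10% FCS, 37 °C, 5% CO2. Drugs dissolved in distilled water were added to cells at 0.8 × 10^5 cells/mL for 48 h, then cells were counted. ID50 is the concentration halving cell proliferation versus controls, from regression of dose-response data; mean of two independent experiments.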

Mus musculus [1] = assay: Median tumoral volume in C38 adenocarcinoma model when a dose of 50 mg/kg administered intravenously on D1 to mice; type: functional; settings: route intravenous
Summary of the method: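 Geran protocol in hybrid BDF1 mice, 10 per test, implanted sc with a standard 3-mm³ fragment of C38 colon adenocarcinoma. Drug was given iv at the stated doses on D1, or on D2 + D9, and tumor growth was followed.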

Mus musculus [2] = assay: Median survival day in P388 cell line when a dose of 20 mg/kg administered intraperitoneally to mice; type: functional; settings: route intraperitoneal
Summary of the method: (§1)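 P388 leukaemia in CDF1 hybrid mice, 10 per group. At D0, 10^6 viable cells were inoculated ip, followed by a single ip dose of drug in distilled water on D1. Weight change, median survival day, T/C (treated/control median survival × 100) and survivors at D30 were recorded. Controls were 20 mice.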

Mus musculus [3] = assay: Antitumor activity against P388 cells at a dose of 5 mg/kg administered intraperitoneally to mice; type: functional; settings: route intraperitoneal
Mus musculus [4] = assay: Antitumor activity against B16 melanoma cells at a dose of 2.5 mg/kg administered intraperitoneally to mice; type: functional; settings: route intraperitoneal
Summary of the method: (§2)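 Hybrid BD F1 mice were inoculated ip at D0 with 0.5 mL of B16 melanoma homogenate (1 g tumor in 10 mL physiological serum). Drugs were given ip daily D1-9. Cisplatin 0.5 mg/kg was the positive control under the same schedule.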

Mus musculus [5] = assay: Antitumor activity against B16 melanoma cells at a dose of 5 mg/kg administered intraperitoneally to mice; type: functional; settings: route intraperitoneal; summary of the method: as §2
Mus musculus [6] = assay: Antitumor activity against P388 leukemia in mice at a dose of 2.5 mg/kg administered intraperitoneally for 5 days; type: functional; settings: route intraperitoneal
Summary of the method: (§3)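 CDF1 hybrid male or female mice, 10 per group, were inoculated ip with 10^6 viable P388 cells on day 0. Drugs in distilled water were given ip (0.1 mL/10 g body weight) daily D1-5. Vehicle, 5-fluorouracil and BD 84 were given the same way. T/C = median survival day of treated / controls × 100; T/C > 128% was significant; cures counted at D60.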

Mus musculus [7] = assay: Antitumor activity against B16 melanoma cells at a dose of 1.25 mg/kg administered intraperitoneally to mice; type: functional; settings: route intraperitoneal; summary of the method: as §2
Mus musculus [8] = assay: Antitumor activity against B16 melanoma cells at a dose of 10 mg/kg administered intraperitoneally to mice; type: functional; settings: route intraperitoneal; summary of the method: as §2
Mus musculus [9] = assay: Antitumor activity against P388 leukemia in intraperitoneally for 5 days; type: functional; summary of the method: as §3
Mus musculus [10] = assay: Weight change in g when a dose of 1.25 mg/kg administered intraperitoneally to B16 melanoma infected mice; type: functional; settings: route intraperitoneal
Summary of the method: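 Hybrid BDF1 mice were inoculated ip at D0 with 0.5 mL of B16 melanoma homogenate (1 g tumor in 10 mL physiological serum). Drug was given ip daily on days 1-9, with cis-platinum 0.5 mg/kg as positive control on the same schedule.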

Mus musculus [11] = assay: Antitumor activity against P388 leukemia in mice at a dose of 5 mg/kg administered intraperitoneally for 5 days; type: functional; settings: route intraperitoneal
Summary of the method: (§4)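 CDF1 hybrid male or female mice, 10 per group, were inoculated ip on day 0 with 10^6 viable P388 leukemia cells. Drug in distilled water was given ip (0.1 mL/10 g body weight) daily on days 1-5, with vehicle, 5-fluorouracil and BD 84 controls given the same way. T/C = median survival of treated/controls × 100; T/C > 128% counted as significant.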

Mus musculus [12] = assay: Median survival day in B16 melanoma cell line when a dose of 10 mg/kg administered intraperitoneally to mice; type: functional; settings: route intraperitoneal
Summary of the method: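 B16 melanoma in hybrid BD F1 mice. At D0 each mouse was inoculated ip with 0.5 mL of homogenate made from 1 g of tumour in 10 mL of physiological serum. Compounds were given ip daily at the stated doses for 9 days (D1-9), with cis-platinum 0.5 mg/kg under the same schedule as positive control.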

Mus musculus [13] = assay: Median survival day in P388 leukemia model when a dose of 10 mg/kg administered intraperitoneally; type: functional; settings: route intraperitoneal; summary of the method: as §1
Mus musculus [14] = assay: Antitumor activity against P388 cells at a dose of 40 mg/kg administered intraperitoneally P388 Leukemia model; type: functional; settings: route intraperitoneal
Summary of the method: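 Mice were inoculated ip with 10^6 P388 leukemia cells at D0, then given a single ip drug dose on D1. Weight change was recorded. T/C % = median survival day of treated / controls × 100; survivors counted at D30; 10 mice per dose group, 20 controls.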

Mus musculus [15] = assay: Antitumor activity against P388 leukemia in mice at a dose of 10 mg/kg administered intraperitoneally for 5 days; type: functional; settings: route intraperitoneal; summary of the method: as §3
Mus musculus [16] = assay: Weight change in g when a dose of 10 mg/kg administered intraperitoneally to P388 leukemia model; type: functional; settings: route intraperitoneal
Summary of the method: (§5)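 P388 model with a single ip dose. Mice (10 per group) were inoculated ip at D0 with 10^6 P388 cells and given one ip drug dose at D1. Body-weight change (g), median survival day, T/C and survivors at D30 were recorded.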

Mus musculus [17] = assay: Weight change in g when a dose of 20 mg/kg administered intraperitoneally to P388 leukemia model; type: functional; settings: route intraperitoneal; summary of the method: as §5
Mus musculus [18] = assay: Survivors at day 30 when a dose of 10 mg/kg to P388 leukemia model; 0/10; type: functional; summary of the method: as §1
Mus musculus [19] = assay: Weight change in g when a dose of 80 mg/kg administered intraperitoneally to P388 leukemia model; type: functional; settings: route intraperitoneal
Summary of the method: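 P388 leukemia cells (10^6 viable) inoculated ip on day 0 into CDF1 hybrid male or female mice, 10 per test group. Drug dissolved in distilled water and given as a single ip dose on day 1. Body weight change (g) recorded for each dose group, alongside median survival day, T/C and survivors at D30, against vehicle controls (20 mice).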

Mus musculus [20] = assay: Antitumor activity against P388 leukemia in mice at a dose of 30 mg/kg administered intraperitoneally for 5 days; type: functional, organism-based; set-up: dose 30 mg/kg; summary of the method: as §4
Mus musculus [21] = assay: Survivors at day 60 when a dose of 2.5 mg/kg to B16 melanoma infected mice; 0/10; type: functional
Mus musculus [22] = assay: Median survival day in P388 leukemia model when a dose of 20 mg/kg administered intraperitoneally; type: functional; settings: route intraperitoneal; summary of the method: as §1
Mus musculus [23] = assay: In vivo toxicity test on P388 cells at a dose of 100 mg/kg administered intravenously to P388 leukemia mice model; type: functional; settings: route intravenous
Summary of the method: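 Mice (10 per group) were inoculated ip at D0 with 10^6 P388 leukemia cells and given a single iv dose at D1. Read-outs were weight change (g), median survival day, T/C % versus controls and survivors at D30.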

Mus musculus [24] = assay: Survivors at day 30 when a dose of 40 mg/kg to P388 leukemia model; 1/10; type: functional

Row | SMILES | K aff (Calf thymus DNA) [M⁻¹] | IC50 (L1210) [nM] | T/C (Mus musculus [4]) [%] | T/C (Mus musculus [5]) [%] | T/C (Mus musculus [6]) [%] | T/C (Mus musculus [7]) [%] | T/C (Mus musculus [8]) [%] | Weight change (Mus musculus [10]) [g] | T/C (Mus musculus [11]) [%] | Median survival day (Mus musculus [13]) | T/C (Mus musculus [15]) [%] | Weight change (Mus musculus [16]) [g] | Weight change (Mus musculus [17]) [g] | Survivors (Mus musculus [18]) | Median survival day (Mus musculus [22]) | also measured
1 | Cc1cnc(NCCCN(C)C)c2c3cc(O)ccc3n(C)c12 | 270000 | 10 | 134 | 206 | 184 | 123 | 48 | 1 | 236 |  |  |  |  |  |  | Median tumoral volume (Mus musculus [1]): 2.73 cm*3; Median survival day (Mus musculus [2]): 18.75; T/C (Mus musculus [3]): 173%; T/C (Mus musculus [9]): Toxic
2 | CCN(CC)CCCNc1[nH]cc(C)c2nc3ccc(O)cc3c1-2 | 200000 | 60 | 124 | 174 | 162 |  | 205 |  | 170 | 15.1 | 185 | 1.2 | 0.2 | 0 | 16.25 | Median survival day (Mus musculus [12]): 56.25; T/C (Mus musculus [14]): 136%; Weight change (Mus musculus [19]): -1.7 g; T/C (Mus musculus [20]): Toxic; Survivors (Mus musculus [21]): 0
3 | CCN(CC)CCCNc1ncc(C)c2c1c1cc(O)ccc1n2C | 240000 | 30 |  |  | 149 | 133 | 79 | -2.5 | 166 | 17.8 | 205 | -0.6 | -1.2 | 0 | 20.8 | T/C (Mus musculus [23]): 223%; T/C (Mus musculus [4]; 2.5 mg/kg): 145% and 170%; Weight change (Mus musculus [19]; dose 20 mg/kg, in the assay text read “20 mg/kg” for “80 mg/kg”): -1.2 g; Survivors (Mus musculus [24]): 1
